Calls of active or inactive are those of the source. No cut-off for these calls is given here.
Legend:
Rattus norvegicus [1] = assay: Increase of HDL level in cholesterol-fed male rats by FPLC method at 63 mg/kg/day relative to control; type: functional
Outline: (§1)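 Groups of six male Sprague–Dawley rats on a cholesterol diet received drug in the diet, ad libitum, for 8 days. Serum lipoproteins separated by FPLC, adapted for robotic automation, and cholesterol quantitated enzymatically by colorimetry. HDL given as % change versus untreated controls, with significance set at p < 0.05.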

Rattus norvegicus [2] = assay: Triglyceride level in cholesterol-fed male rats at 63 mg/kg/day relative to control; type: functional
Outline: (§2)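 Male Sprague–Dawley rats on a cholesterol diet, in groups of six, received the compound in the diet ad libitum for 8 days. Serum triglycerides are expressed as % change relative to untreated controls, with significance at p < 0.05 versus controls.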

Rattus norvegicus [3] = assay: Increase of Apolipoprotein A-I level in cholesterol-fed male rats at 63 mg/kg/day relative to control; type: functional
Outline: (§3)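 Drug mixed into diet, fed ad libitum for 8 days to groups of six male Sprague–Dawley rats on a cholesterol diet. Serum Apo A-I measured by SDS–polyacrylamide gel electrophoresis or by rat competition ELISA. Reported as % change versus untreated controls, with significance set at p < 0.05.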

Rattus norvegicus [4] = assay: Weight gain in cholesterol-fed male rats at 63 mg/kg/day relative to control; type: functional
Outline: (§4)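 Groups of six male Sprague–Dawley rats on a cholesterol diet received the compound in the diet, ad libitum, over 8 days. Body weight gain is reported as % change relative to untreated controls.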

Rattus norvegicus [5] = assay: Increase of total cholesterol level in cholesterol-fed male rats at 63 mg/kg/day relative to control; type: functional
Outline: (§5)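 Dietary (ad libitum) dosing of groups of six male Sprague–Dawley rats on a cholesterol diet for 8 days. Serum total cholesterol was quantitated enzymatically by a colorimetric method and expressed as % change relative to untreated controls, with significance at p < 0.05.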

Rattus norvegicus [6] = species on record: Rattus norvegicus; assay: Increase in liver enzyme Alkaline phosphatase; type: functional; design: concentration or dose not given beside the values
Rattus norvegicus [7] = assay: Increase of HDL level in cholesterol-fed male rats by ultracentrifugation method at 63 mg/kg/day relative to control; type: functional
Outline: (§6)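 Cholesterol-fed male Sprague–Dawley rats, six per group, given drug in the diet ad libitum for 8 days. Serum lipoproteins separated by classical ultracentrifugation and HDL cholesterol measured by an enzymatic colorimetric method. Expressed as % change versus untreated controls, with significance set at p < 0.05.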

Rattus norvegicus [8] = assay: Increase of HDL cholesterol in normal-fed rat at 50 mg/kg/day; type: functional
Rattus norvegicus [9] = assay: Increase of Apo A-I level in cholesterol-fed male rats at 50 mg/kg/day relative to control; type: functional; outline: as §3
Canis familiaris = assay: Increase of HDL cholesterol in normal-fed dog at 250 mg/kg/day; type: functional, organism-based; settings: Canis lupus familiaris
Rattus norvegicus [10] = assay: Increase of HDL level in cholesterol-fed male rats by ultracentrifugation method at 50 mg/kg/day relative to control; type: functional; outline: as §6
Rattus norvegicus [11] = assay: Weight gain in cholesterol-fed male rats at 50 mg/kg/day relative to control; type: functional; outline: as §4
Hamster [12] = assay: Increase of HDL cholesterol in normal-fed hamster at 45 mg/kg/day; type: functional, organism-based; settings: Cricetinae
Rattus norvegicus [13] = assay: Increase of total cholesterol level in cholesterol-fed male rats at 50 mg/kg/day relative to control; type: functional; outline: as §5
Rattus norvegicus [14] = assay: Triglyceride level in cholesterol-fed male rats at 50 mg/kg/day relative to control; type: functional; outline: as §2
Rattus norvegicus [15] = assay: Increase of HDL level in cholesterol-fed male rats by FPLC method at 50 mg/kg/day relative to control; type: functional; outline: as §1
Hamster [16] = assay: Increase of HDL cholesterol in chow-fed hamster at 45 mg/kg/day; type: functional, organism-based; settings: Cricetulus griseus
Rattus norvegicus [17] = species on record: Rattus norvegicus; assay: Increase in liver enzyme Aspartate aminotransferase; type: functional; design: concentration or dose not given beside the values
[18] = target: T1, Peroxisome proliferator-activated receptor alpha (Rattus norvegicus, UniProt P37230); assay: Activity against PPAR-alpha
T1 sequence (P37230 whole entry): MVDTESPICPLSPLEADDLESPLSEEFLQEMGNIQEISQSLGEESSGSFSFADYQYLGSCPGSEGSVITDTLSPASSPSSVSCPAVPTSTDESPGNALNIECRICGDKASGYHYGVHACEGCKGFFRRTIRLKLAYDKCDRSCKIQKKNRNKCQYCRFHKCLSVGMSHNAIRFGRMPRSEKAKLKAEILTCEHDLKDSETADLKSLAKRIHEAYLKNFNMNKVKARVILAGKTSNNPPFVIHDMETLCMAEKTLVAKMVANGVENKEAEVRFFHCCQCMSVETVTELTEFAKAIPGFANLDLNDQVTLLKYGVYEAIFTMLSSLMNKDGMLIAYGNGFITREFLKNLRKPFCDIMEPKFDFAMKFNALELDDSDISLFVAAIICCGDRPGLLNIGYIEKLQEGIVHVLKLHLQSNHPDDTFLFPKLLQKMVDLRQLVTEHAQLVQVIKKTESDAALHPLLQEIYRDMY

[19] = target: T2, Peroxisome proliferator-activated receptor delta (Homo sapiens, UniProt Q03181); assay: Activity against PPAR-delta
T2 sequence (Q03181 whole entry): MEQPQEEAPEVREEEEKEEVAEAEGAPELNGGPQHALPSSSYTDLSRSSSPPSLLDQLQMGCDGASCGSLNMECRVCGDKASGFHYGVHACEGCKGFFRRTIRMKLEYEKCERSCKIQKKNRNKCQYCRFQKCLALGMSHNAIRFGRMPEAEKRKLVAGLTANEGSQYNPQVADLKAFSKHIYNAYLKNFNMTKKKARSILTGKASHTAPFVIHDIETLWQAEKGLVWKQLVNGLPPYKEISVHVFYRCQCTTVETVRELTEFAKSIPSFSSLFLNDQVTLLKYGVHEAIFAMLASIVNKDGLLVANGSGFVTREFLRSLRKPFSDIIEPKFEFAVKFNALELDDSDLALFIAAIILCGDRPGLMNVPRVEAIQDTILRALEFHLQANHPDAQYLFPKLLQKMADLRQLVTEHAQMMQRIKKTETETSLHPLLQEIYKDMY

Structure (SMILES)	Activity (Rattus norvegicus [1])	Activity (Rattus norvegicus [2])	Activity (Rattus norvegicus [3])	Activity (Rattus norvegicus [4])	Activity (Rattus norvegicus [5])	Activity (Rattus norvegicus [6])	Activity (Rattus norvegicus [7])	Activity (Rattus norvegicus [8])	Activity (Rattus norvegicus [9])	Activity (Canis familiaris)	Activity (Rattus norvegicus [10])	Activity (Rattus norvegicus [11])	Activity (Hamster [12])	Activity (Rattus norvegicus [13])	Activity (Rattus norvegicus [14])	Activity (Rattus norvegicus [15])	Activity (Hamster [16])	Activity (Rattus norvegicus [17])	EC50 [18]	EC50 [19]
CCC/N=C(\S)Nc1cc(Br)ccc1C	306%	-53%	46%	-29%	47%	44%	142%													
Cc1ccc(C)c(OCCCC(C)(C)C(=O)O)c1 [GEMFIBROZIL]								25%	54%	inactive	104%	2%	inactive	-23%	-29%	139%	inactive			
CC[C@@H]1CCCCN1/C(S)=N/c1cc(Cl)ccc1C	614%	-54%	30%	-105%	167%	105%	129%											80%	> 100 µM	> 100 µM

Source: ChEMBL document CHEMBL1148541, “Biological evaluation of 1-alkyl-3-phenylthioureas as orally active HDL-elevating agents” (Bioorg Med Chem Lett, 2006)
